Assay results from the EternaBench riboswitch data.

Tested on: MS2 coat protein
Assay: apparent Kd, MS2 coat protein; higher = weaker binding; RNA-MaP array; FMN 200 µM where present
Summary of the method: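 Stalled E. coli RNA polymerase transcribed the designs on Illumina sequencing-chip clusters. SNAP-549-labelled MS2 coat protein was titrated from 0.7 or 1.5 nM, doubling to 3 µM, without and then with constant ligand, in 100 mM Tris-HCl pH 7.5, 80 mM KCl, 4 mM MgCl2, BSA, DTT, yeast tRNA and Tween-20. Per-cluster binding curves were fitted to green signal normalised to red-channel RNA signal and control-cluster median Fmax. The apparent Kd is the median of the filtered fits.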

[1] = designed as: ON switch for flavin mononucleotide, no ligand
[2] = ligand present: flavin mononucleotide, designed as: ON switch for flavin mononucleotide
[3] = designed as: OFF switch for flavin mononucleotide, no ligand
[4] = ligand present: flavin mononucleotide, designed as: OFF switch for flavin mononucleotide

Row | Sequence | apparent Kd [1] [nM] | apparent Kd [2] [nM] | apparent Kd [3] [nM] | apparent Kd [4] [nM]
1 | ACCAGGGAUUCAGGAUAUAUUAGCCGAGGCCGCGUAGAAGGGAAAUCCUGACAUGAGGAUCACCCAUGUCGACCCGCCUUCCUA | 47.6 | 46.8 |  | 
2 | AAAGCACGAGGAUAUACAUGAGGAUCACCCAUGUAUAAAAAAAAAAAAAAAUCCUCAUGUAGAAGGCGUGCAAA |  |  | 53.6 | 41
3 | UGGUACAUGGGAGGAUAUGGGUUGAUAACAUGAGGAUCACCCAUGUUAAAUAAGCCGAGAGGCUACCAGAAGGCCCAUGUACCU | 7.29 | 4.99 |  | 
4 | ACUUGUUACUUAUUCAUUGAUUUGUAGGAUAUACGUACAUGAGGAUCACCCAUGUUACAUGUUAUGUAGAAGGACAUCUAAUUU |  |  | 12.2 | 12.6
5 | GUAGUGUAUGUAGGAUAUGUGAAGCAAAGCUUCACAGAAGGACAUGAGGAUCACCCAUGUAUUACAGUCAGCAAUCUGACUGUU |  |  | 39.8 | 137
6 | UGGUACAUGGGAGGAUAUGGGUUGAUAACAUGAGGAUCACCCAUGUUAAAUAUGCCUCAUGGCAACUAGAAGGCCCAUGUACCU | 463 | 95.1 |  | 
7 | GUCAUGUUAGGAUAUCUGACAUGUGACUUCGGUCACUGUCCAGAGAAGGAACAUGAGGAUCACCCAUGUUGGAC |  |  | 55.6 | 63.9
8 | GUACCUCAAGUGAGGAUAUGUCAUUACCGGUGAAGAUAGAAGGCACAUGAGGAUCACCCAUGUGUGGCUCCGUC |  |  | 23.5 | 95.8
9 | GCUAGGCAUGUCAGGAUAUGCUGAACCUUGGUUCAGCAGAAGGGACAUGAGGAUCACCCAUGUGCCAACCUAGC |  |  | 57.4 | 613
10 | AGAAACUACGAGAAGGACAUGUGGUCCUUCAAAAACAUGAGGAUCACCCAUGUAGGAUAUCGUAGUUUCAGGAUCGUGAGAUCA |  |  | 37.6 | 22.8
11 | GGACGUCACAUUAACAUGAGGAUCACCCAUGUAAAAUAACAUGAGGAUAUGGAUCCUAAUUGGAUCCAGAAGGCAUGGACGUCC | 7.66 | 5.58 |  | 
12 | GAGUAGAUCCGAGGAUAUACAAUCCGGAAACGGUACAUGAGGAUCACCCAUGUAGAAGGCGGAUCUACAGGUACUAAAGUACCG |  |  | 5.99 | 9.24
13 | UUUAUUUAGGCAGGAUAUACAUGUAUAUAUAUUUCUUUAUAUCUUAUUACAUGAGGAUCACCCAUGUAGAAGGGCCUUCUUAUC |  |  | 30.1 | 34.5
14 | CAAUUUAUAACAGGAUAUGUAUUACAAAAGUUAAUAGAAGGGUUUAAUACAUGAGGAUCACCCAUGUCAUGUGUCAUAAUUACC |  |  | 36.7 | 29.6
15 | AAAAAGCGAGGAUAUACAUAGCUAAGACGUGUGAGCGAAAAACAUGAGGAUCACCCAUGUAGAAGGCGCAAAAA |  |  | 18 | 17.9
16 | ACGAAAACACAAAUGUUCCACGGUGCAGAAGGGUCCCUCACAUGAGGAUCACCCAUGUAACUCGGACAGGAUAUGCUUUUGGGA | 380 | 11.4 |  | 
17 | CUGAGGUGUCAAGGAUAUGCUACCGUUUCGGUAGCAGAAGGUGAUCACAUGAGGAUCACCCAUGUAUGCAUGCGUGAGCGUGCU | 39.5 | 55.4 |  | 
18 | UGUCGGAGCAGAGGAUAUUACAUGAGGAUCACCCAUGUAUGAACCACUAGCUGGAAACAGCAAUGUAAGAAGGCUGCUCCGACA |  |  | 7.43 | 51.8
19 | UUGUUCUGAGGAUAUACAUGAGGAUCACCCAUGUGUUUCAGCUAGGAGACUAGCGAAUGUAGAAGGCUGUUCUC |  |  | 15.4 | 15.8
20 | GUAGCAUACGGAGGAUAUGUAGGAUCUACAUGAGGAUCACCCAUGUCAAGGACAGAAGGCCGUAUGCUACAAGAGCGAAAGCUC | 11.6 | 5.79 |  | 
21 | UUGGACGACGUAGGAUAUGUAGGAUAUUCCUACAUGAGGAUCACCCAUGUUGACAUGGAAGAAGGACAGAAGGACGAUGUCCAU | 261 | 5.57 |  | 
22 | UAGUAUAAGGGCAUUAAACAUGAGGAUCACCCAUGUACAAUAGAGGAUAUGCAUUUCAGUUUAGAGUAGAAGGUUAGAGAAUAU |  |  | 35.6 | 41.1
23 | GUACCUUAUGAGAAGGCGAUCAUAAAACAUGAUCGAGGAUAUCAUGAAAACAUGAGGAUCACCCAUGUAUGGGUAUUAUGGUAC | 37.3 | 16.7 |  | 
24 | AUCGUAACUUCGUGUCCACAUGAGGAUCACCCAUGUGCUACAAGAAGGGCCCGGGUCGGGUUAGGGCAGGAUAUUGUGUGCACA |  |  | 9.15 | 19.1
25 | AUCGUUCGAGAGAAGGGAACAUGAGGAUCACCCAUGUUACCUCACCUGGUGACGGAACUCCAAGUUCAGGAUAUCUCGAGCAAU |  |  | 5.38 | 8.25
26 | UUCGUGCAGCAUUGCUGUACGCGUACAUGAGGAUCACCCAUGUAGGAUAUGGUAGGCAAAGCUUACUAGAAGGAUAUAGUGAUC |  |  | 109 | 114
27 | CCAAUGUAAGGAUAUGACAAUGGUAUCUUCGGAUACCAUUGUCAGAAGGUACAUGAGGAUCACCCAUGUACAAA |  |  | 14.3 | 16.6
28 | GCUGGACGAGGAUAUACAUUCGUGCUUCGGCACGUAAGAUCACAUGAGGAUCACCCAUGUAGAAGGUGUCCAGC |  |  | 42.1 | 200

Row | Sequence | apparent Kd [1] [nM] | apparent Kd [2] [nM] | apparent Kd [3] [nM] | apparent Kd [4] [nM]
29 | CUCGUGUGAGGAUAUCUAUUCCACGGACGGGAGUCUUGAAGAGAGAAGGCACAUGAGGAUCACCCAUGUAAUAA |  |  |  | 33.7
30 | AUGACAUGCAGAGCGCAACGGCGUACAUGAGGAUCACCCAUGUAGGAUAUACUACACAAAGUGUAGUAGAAGGACAUGCGACGG |  |  | 30.8 | 50.8
31 | UACAUUGCUUAGAAGGGAUAUAUAUAAUUUUAGUCAGGAUAUAGAUACAGUACAACAUGAGGACAUGAGGAUCACCCAUGUAUU | 25.9 | 18.4 |  | 
32 | AUCAGCUCGUGAGGAUAUACAACACUGCUUCGGCAGUGUAUUAAGAUCACAUGAGGAUCACCCAUGUAGAAGGCACGAGCUGAU |  |  | 13.5 | 278
33 | UUUGCAUUCCGAGGAUAUUCAUAUAAUGACUACACAUGAGGAUCACCCAUGUGGCGAUAGCCUAGGGAGAAGGCGGUUUGCUUU | 20.3 | 17.8 |  | 
34 | CACUGCAUGUAAGGAUAUCGACUGGAAUACAGUCGAGAAGGUACAUGAGGAUCACCCAUGUAAGCAGUGAAUAAUAAUAAUAAU |  |  | 12.1 | 23.4
35 | GUAGUGUAUGUAGGAUAUGUGAACGAAACGUUCACAGAAGGACAUGAGGAUCACCCAUGUAUUACAGUCAGCAAUCUGACUGUU |  |  | 25.7 | 107
36 | AGAUGGUAGAGAGGAUAUCAUGUGCUGACAUGAGGAUCACCCAUGUAGGGACGUCAGUCCAAUUAUGAGAAGGCUCUACCAUCU | 49.4 | 40.2 |  | 
37 | GCUGGAAAAGGAUAUACAUAACGUGCGUCAGCACGAGGCCUACAUGAGGAUCACCCAUGUAGAAGGUUUCCAGC |  |  | 17.1 | 25.9
38 | AGGAAGUGCCAGAAGGCUCCUGGAAUCCUAGGGAGAGGAUAUGGCACAUGAGGAUCACCCAUGUGGUAGAUCUGUUUCGAAGUG |  |  | 93.4 | 31.1
39 | AACAUGAGGAUCACCCAUGUCCCACCAGAAGGCUGGCGGUCGUGAGAAAGGCCACGACAAAUAACAGAGGAUAUGGUGAAUGCA | 101 | 19.1 |  | 
40 | UAUAUAUAGUAAGGAUAUGUAAUUAUUUAAUAAACAGAAGGUACUGACAUGAGGAUCACCCAUGUUUUAGUGUGGGCAUGUAGA |  |  | 80.5 | 135
41 | GCGAACUGUGUAGGAUAUUGAGCACUUUUGGAGCAAGAAGGACACCAAGUGCUGACUAUACAUGAGGAUCACCCAUGUUCAGCA | 30.9 | 17.1 |  | 
42 | GUGUAGAUAUCAGGAUAUCUAUUUCCUACAUGAGGAUCACCCAUGUAGAUGAUCACCCAUGUAAAGGAGAAGGGAUAUCUAUAC | 192 | 156 |  | 
43 | UUAUUUUUACAGAAGGUUUAAUAAUAUGUAUGAGAAGGAUAUGUAACAUGAGGAUCACCCAUGUUUCAUCUAUAUGAGGAUCAU |  |  | 6.61 | 5.57
44 | GCACUGGAUGUAGGAUAUCAGGACGAUAAGUCCUGAGAAGGACAUGAGGAUCACCCAUGUAAACCUCACCAGUGCUAUAAUAUA |  |  | 15.5 | 21.1
45 | GGUACACAUGAGGAUCACCCAUGUCGUAUGACAUGAGGAUAUGUACAGACUUCGGUCUGUACAGAAGGCAUGUGUC | 28.1 | 445 |  | 
46 | CAUAUAGUUUGAGGAUAUUCAUGCACUGUAUACGGAGAAGGCAAACUAUCAUGUGGACAUGAGGAUCACCCAUGUAGUGACCAG | 54.2 | 41 |  | 
47 | GUUCUUCCUGUAAGGAUAUCCAUGUAUCAAAGUAUGGAGAAGGUACAUGAGGAUCACCCAUGUCACCCGCGUUA |  |  | 22.8 | 49.6
48 | AAUAUAGAGCUGGAAUAAAACAUCACAUGAGGAUCACCCAUGUAGGAUAUCAGCACGAUAAGUGCUGAGAAGGACAUCCAGCUC |  |  | 14.9 | 14.1
49 | AGCCUACAUGAGGAUCACCCAUGUCAGGAUAUCUCGCGACGUGUCGGGAACACGUUGCAGAGAAGGGACUCGGG |  |  | 56.4 | 69.4
50 | GGUUGGCGAGGAUAUACAUGAGGAUCACCCAUGUGGUCCUGCGAUAGAAUAGCCCUUUGUAGAAGGCGCGGGUC |  |  | 44 | 38
51 | GGCUGCGAUGUGAAGGAUAUCCGCGUCUGGACAUGAGGAUCACCCAUGUAUGCUUGGAUCAUGCCGGAGAAGGUCACGAAUGAUU | 38 | 16.6 |  | 
52 | GUUUCUAUAAGUUAUAAUAAAUAGUCAGAAGGUGAUACUACGACAUGAGGAUCACCCAUGUUUUUCAAGGAUAUGAUGUUACUC | 373 | 50 |  | 
53 | UAAAUAAAGUAAGGAUAUACAUGAGGAUUUCUCGUAGAAGGUACAAGACAUGAGGAUCACCCAUGUAUCGCUCCGUAGAGCGUA | 138 | 237 |  | 
54 | GCGAUUUUGUAAGGAUAUACACGAGUUUCAAGUGUAGAAGGUACUUACAUGAGGAUCACCCAUGUAUACUUGGAUAAUAGUCGC | 27.9 | 23.3 |  | 
55 | ACGACUAGAGGAUAUACAUGAGGAUCACCCAUGUAACUGUCAGGUGACUGACGGAGAUGUAGAAGGCUAGUCGA |  |  | 15.7 | 42.8
